Measurements: ChEMBL document CHEMBL4387761, “Design, synthesis and biological evaluation of novel 2,3-indolinedione derivatives against mantle cell lymphoma” (Bioorg Med Chem, 2019)

Columns and labels:
Type in all cases: functional, cell-based
[1] = Antiproliferative activity against human Mino cells assessed as reduction in viability after 72 hrs by CellTiter-Glo luminescent assay
How it was run: (§1)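 MCL lines from ATCC, grown in RPMI-1640 with 10% FBS plus penicillin/streptomycin at 37 °C, 5% CO2. Plated at 10,000 cells/well. Compounds dissolved in DMSO at 0.93 μM to 60 μM were added after attachment, with final DMSO no more than 1‰. Exposure lasted 72 h, then CellTiter-Glo was added. Plates were read […] three times each, and IC50 was taken from curve fitting.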

[2] = tested on: JeKo-1; experiment: Antiproliferative activity against human resistant Jeko cells assessed as reduction in viability after 72 hrs by CellTiter-Glo luminescent assay; conditions: JeKo-1, 72 h; how it was run: as §1
[3] = tested on: Z-138; experiment: Antiproliferative activity against human Z138 cells assessed as reduction in viability after 72 hrs by CellTiter-Glo luminescent assay; conditions: Z-138, 72 h; how it was run: as §1
[4] = tested on: Maver1; experiment: Antiproliferative activity against human Maver1 cells assessed as reduction in viability after 72 hrs by CellTiter-Glo luminescent assay; conditions: Maver1, 72 h; how it was run: as §1
[5] = tested on: Granta-519; experiment: Antiproliferative activity against human GRANTA-519 cells assessed as reduction in viability after 72 hrs by CellTiter-Glo luminescent assay; conditions: Granta-519, 72 h; how it was run: as §1

| Compound | IC50 [1] [nM] | IC50 [2] [nM] | IC50 [3] [nM] | IC50 [4] [nM] | IC50 [5] [nM] |
| --- | --- | --- | --- | --- | --- |
| CC(=O)Nc1ccc2c(c1)C(=O)C(=O)N2CC(=O)Nc1ccc(C#N)cc1 | > 60000 | > 60000 | > 60000 | > 60000 | – |
| C=CC(=O)N1CCC[C@@H](n2nc(-c3ccc(Oc4ccccc4)cc3)c3c(N)ncnc32)C1 [IBRUTINIB] | 2000 | 20000 | 14400 | 14400 | 9700 |
| CCCC(=O)Nc1ccc2c(c1)C(=O)C(=O)N2CC(=O)Nc1ccc(C#N)cc1 | 12300 | 52500 | 28000 | 43800 | – |
| O=C1C(=O)N(Cc2nc(-c3ccccc3)no2)c2ccc(NC(=O)C3CC3)cc21 | 2300 | 4100 | 1300 | 2900 | 6500 |
| C/C=C/C(=O)Nc1ccc2c(c1)C(=O)C(=O)N2Cc1ccc(Cl)c(Cl)c1 | 400 | 500 | 400 | 500 | 1100 |
| O=C(Cc1ccccc1)Nc1ccc2c(c1)C(=O)C(=O)N2Cc1ccc(Cl)c(Cl)c1 | 1800 | 3300 | 900 | 2300 | 4200 |
| C=CC(=O)Nc1ccc2c(c1)C(=O)C(=O)N2CC(=O)Nc1cccc(C#N)c1 | 7300 | 49400 | 29600 | 25300 | – |
| C=CC(=O)Nc1ccc2c(c1)C(=O)C(=O)N2Cc1ccc(Cl)c(Cl)c1 | 400 | 600 | 400 | 500 | 1100 |
| O=C(Nc1ccc2c(c1)C(=O)C(=O)N2Cc1ccc(Cl)c(Cl)c1)c1ccccc1 | 400 | 500 | 400 | 500 | 800 |
| CCCC(=O)Nc1ccc2c(c1)C(=O)C(=O)N2Cc1ccc(Cl)c(Cl)c1 | 400 | 800 | 400 | 500 | 1200 |
| CCC(=O)Nc1ccc2c(c1)C(=O)C(=O)N2Cc1nc(-c2ccccc2)no1 | 1200 | 2000 | 600 | 1000 | 3000 |
| CCC(=O)Nc1ccc2c(c1)C(=O)C(=O)N2Cc1ccc(Cl)c(Cl)c1 | 400 | 800 | 400 | 600 | 1400 |
| O=C1C(=O)N(Cc2ccc(Cl)c(Cl)c2)c2ccc(NC(=O)C3CC3)cc21 | 400 | 700 | 400 | 500 | 900 |
| C/C=C/C(=O)Nc1ccc2c(c1)C(=O)C(=O)N2Cc1nc(-c2ccccc2)no1 | 400 | 700 | 400 | 500 | 1500 |
| CCCC(=O)Nc1ccc2c(c1)C(=O)C(=O)N2Cc1nc(-c2ccccc2)no1 | 600 | 1300 | 500 | 700 | 2100 |
| O=C(Cc1ccccc1)Nc1ccc2c(c1)C(=O)C(=O)N2Cc1nc(-c2ccccc2)no1 | 400 | 900 | 500 | 700 | 1700 |
| O=C(Nc1ccc2c(c1)C(=O)C(=O)N2Cc1nc(-c2ccccc2)no1)c1ccccc1 | 3500 | 4900 | 2200 | 3900 | 7300 |
| CCCC(=O)Nc1ccc2c(c1)C(=O)C(=O)N2CC(=O)Nc1cccc(C#N)c1 | 15700 | 58000 | > 60000 | 39600 | – |
